Laboratory results from ChEMBL document CHEMBL4706601, “The endocannabinoid system dual-target ligand N-cycloheptyl-1,2-dihydro-5-bromo-1-(4-fluorobenzyl)-6-methyl-2-oxo-pyridine-3-carboxamide improves disease severity in a mouse model of multiple sclerosis” (Eur J Med Chem, 2020).
Calls of active or inactive are those of the source. The rule behind the calls is not given here.

Key:
Cannabinoid receptor 2 [1] = molecular target: T1, Cannabinoid receptor 2 (Homo sapiens, UniProt P34972); experiment: Competitive antagonist activity at human CB2R expressed in CHO cell membranes assessed as rightward shift of N-cycloheptyl-1,2-dihydro-5-bromo-1-(4-fluoro benzyl)-6-methyl-2-oxo-pyridine-3-carboxamide-induced GTPgammaS binding by measuring fold change in N-cycloheptyl-1,2-dihydro-5-bromo-1-(4-fluoro benzyl)-6-methyl-2-oxo-pyridine-3-carboxamide EC50 at 300 nM preincubated with compound for 30 mins followed by GTPgammaS addition and measured after 90 mins by [35S]GTPgammaS assay; assay type: functional; conditions: Membrane, time 120.0 min
T1 sequence (P34972 whole entry): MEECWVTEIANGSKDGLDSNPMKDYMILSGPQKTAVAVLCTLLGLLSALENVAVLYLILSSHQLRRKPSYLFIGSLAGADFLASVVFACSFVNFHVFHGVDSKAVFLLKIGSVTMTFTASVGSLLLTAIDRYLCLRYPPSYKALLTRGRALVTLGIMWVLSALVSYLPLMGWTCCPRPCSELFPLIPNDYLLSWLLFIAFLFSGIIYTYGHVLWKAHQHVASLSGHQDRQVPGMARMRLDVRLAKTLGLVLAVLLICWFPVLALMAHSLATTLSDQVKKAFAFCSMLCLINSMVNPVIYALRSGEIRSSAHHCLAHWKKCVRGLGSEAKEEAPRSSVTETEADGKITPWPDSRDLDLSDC
Method in brief: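 hCB2 CHO membranes in GTPγS buffer (10 μM GDP, 0.1 nM [35S]GTPγS, pH 7.4) pre-incubated 30 min with antagonist at 300 nM or 1 µM, then agonist or inverse agonist concentration series, 90 min at 30 °C. EC50 and Emax reported with 95% CI; Schild analysis; controls CP55,940 100 nM and AM630 1 μM; ≥3 experiments in triplicate.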

Cannabinoid receptor 2 [2] = molecular target: T1, Cannabinoid receptor 2; experiment: (§1) Non-competitive antagonist activity at human CB2R expressed in CHO cell membranes assessed as N-cycloheptyl-1,2-dihydro-1-(4-fluorobenzyl)-6-methyl-2-oxo-5-phenyl-pyridine-3-carboxamide Emax at 300 nM preincubated with compound for 30 mins followed by GTPgammaS addition and measured after 90 mins by [35S]GTPgammaS assay (reference value: -49.9%); assay type: functional; conditions: Membrane, filed as antagonist, time 120.0 min
Method in brief: (§2)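 hCB2 membranes from stably transfected CHO cells (10 µg) pre-incubated 30 min with antagonist, then an inverse-agonist concentration series added. Buffer: 50 mM Tris-HCl, 3 mM MgCl2, 0.2 mM EDTA, 100 mM NaCl, 0.5% fatty-acid-free BSA, pH 7.4, with 10 µM GDP and 0.1 nM [35S]GTPγS. Incubated 90 min at 30 °C, then filtered. Non-specific binding measured with 10 µM GTPγS. Emax given with 95% CI; at least 3 experiments, each in triplicate.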

Homo sapiens = species on record: Homo sapiens; experiment: Selectivity index, ratio of Ki for human CB1R expressed in CHO cell membranes to Ki for human CB2R expressed in CHO cell membranes; assay type: cell-based
Cannabinoid receptor 2 [3] = molecular target: T1, Cannabinoid receptor 2; experiment: as §1, with “1000” for “300”; assay type: functional; conditions: Membrane, filed as antagonist, time 120.0 min; method in brief: as §2
Mus musculus [4] = experiment: (§3) Antinociceptive activity in CD-1 albino mouse model of oxaliplatin-induced neuropathic pain assessed as decrease in pain-related behaviour at 10 mg/kg, po pretreated with CB2R antagonist, SR144528 for 15 mins before compound addition treated on day 15 post oxaliplatin treatment and measured after 15 to 75 mins post dose by cold plate test; assay type: functional, organism-based; conditions: time 15-75 min
Method in brief: (§4)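 Male CD-1 mice (22-25 g) given oxaliplatin 2.4 mg/kg i.p. in 5% glucose on days 1-2, 5-9, 12-14; tested day 15. Compound in 1% carboxymethylcellulose orally at 5, 10, 20, 50 mg/kg. Cold plate licking latency at 15, 30, 45, 60, 75 min post dose. Selective CB1R and CB2R antagonists co-tested. 16 mice per treatment across 2 sessions; one-way ANOVA with Bonferroni.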

[5] = molecular target: Cannabinoid receptor 2 (Mus musculus) (UniProt P47936); experiment: Agonist activity at CB2R in LPS induced mouse BV2 cells assessed as increase in IL-10 secretion at 10 uM preincubated with CB2R antagonist, SR144528 for 15 mins followed by compound additon for 30 mins after LPS stimulation for 4 hrs by ELISA; assay type: cell-based; conditions: BV-2, time 270.0 min
Sequence of Cannabinoid receptor 2 (Mus musculus) (P47936 whole entry): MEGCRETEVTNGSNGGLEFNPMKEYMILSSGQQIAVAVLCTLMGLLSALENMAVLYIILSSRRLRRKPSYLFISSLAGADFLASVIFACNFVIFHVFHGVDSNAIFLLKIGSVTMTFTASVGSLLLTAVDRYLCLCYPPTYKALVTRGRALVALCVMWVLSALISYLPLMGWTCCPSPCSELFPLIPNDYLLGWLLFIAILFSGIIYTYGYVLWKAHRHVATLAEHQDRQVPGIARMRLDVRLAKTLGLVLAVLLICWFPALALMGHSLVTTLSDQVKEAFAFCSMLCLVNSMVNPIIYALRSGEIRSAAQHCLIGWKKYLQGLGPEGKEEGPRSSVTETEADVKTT
Method in brief: (§5)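 BV-2 murine microglia grown in high-glucose DMEM with 10% FBS. Treatments in FBS-free medium: test agonist 10 μM for 30 min, then LPS 5 μg/ml for 4 h; SR144528 10 μM given 15 min before agonist. DMSO ≤0.1% final. Medium spun 10 min at 1000×g; IL-1β, IL-6, IL-10 quantified by ELISA; three independent experiments in duplicate.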

[6] = molecular target: Cannabinoid receptor 2 (Mus musculus) (UniProt P47936); experiment: Agonist activity at CB2R in LPS induced mouse BV2 cells assessed as increase in IL-10 secretion at 10 uM preincubated for 30 mins followed by LPS stimulation for 4 hrs by ELISA; assay type: cell-based; conditions: BV-2, filed as agonist, time 270.0 min; method in brief: as §5
Mus musculus [7] = experiment: as §3, with “CB1R” for “CB2R”, “SR141716A” for “SR144528”; assay type: functional, organism-based; conditions: time 15-75 min; method in brief: as §4
[8] = molecular target: Cannabinoid receptor 1 (Rattus norvegicus) (UniProt P20272); experiment: Agonist activity at CB1R in Sprague-Dawley rat hippocampal synaptosomes assessed as inhibition of 4-AP evoked glutamate release at 10 uM preincubated for 8 mins followed by 4-AP addition in presence of 1 uM CB2R antagonist, SR144528 by HPLC analysis; assay type: subcellular; conditions: Hippocampus, filed as agonist
Sequence of Cannabinoid receptor 1 (Rattus norvegicus) (P20272 whole entry, the tested form may be a part): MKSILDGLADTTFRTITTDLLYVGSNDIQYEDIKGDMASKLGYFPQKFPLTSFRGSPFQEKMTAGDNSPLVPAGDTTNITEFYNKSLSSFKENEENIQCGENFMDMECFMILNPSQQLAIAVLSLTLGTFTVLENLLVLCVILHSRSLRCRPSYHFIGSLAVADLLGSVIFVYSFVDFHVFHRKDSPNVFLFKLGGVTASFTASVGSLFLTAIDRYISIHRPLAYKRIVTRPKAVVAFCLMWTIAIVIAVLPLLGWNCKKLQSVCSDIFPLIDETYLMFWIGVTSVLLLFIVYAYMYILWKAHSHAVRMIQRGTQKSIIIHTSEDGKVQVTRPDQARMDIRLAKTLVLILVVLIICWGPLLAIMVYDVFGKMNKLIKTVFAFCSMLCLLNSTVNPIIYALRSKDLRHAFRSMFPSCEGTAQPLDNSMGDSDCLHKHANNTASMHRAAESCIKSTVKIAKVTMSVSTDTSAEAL
Method in brief: (§6)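 Rat (male Sprague Dawley, 200-250 g) hippocampal synaptosomes from Percoll gradient, superfused at 37 °C (0.5 ml/min); 4-AP 600 μM for 2 min. Compounds and antagonists (SR141716A, SR144528, 1 μM) added 8 min before 4-AP and kept during it; basal effects tested by 2-min exposure alone. Endogenous glutamate by HPLC as pmol/mg protein; overflow = stimulated minus basal in control chambers; n = 3–9, triplicate.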

Mus musculus [9] = experiment: (§7) Antiinflammatory activity in MOG (35 to 55 residues)/pertussis toxin-induced experimental autoimmune encephalomyelitis C57BL/6J mouse model assessed as improvement in disease severity at 10 mg/kg, ip dosed once daily for 20 days starting from day 10 to 16 post immunization and measured at day 5 to 9 post treatment; assay type: functional, organism-based; conditions: time 5-9 day
Method in brief: (§8)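 Active EAE in mice: 200 µg MOG35-55 in CFA (4 mg/ml M. tuberculosis) s.c. at hips and tail root, plus pertussis toxin 300 ng i.p. after immunization and 48 h later. Daily i.p. dosing (DMSO vehicle) for 20 days from each mouse's onset (day 10–16); onset = day 1. Daily clinical score; multiple t-tests with Holm-Sidak.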

Mus musculus [10] = experiment: as §7, with “reduction” for “improvement”, “clinical scores” for “disease severity”, “from 2” for “at day 5”, “4 days” for “9”; assay type: functional; conditions: time 2-4 day; method in brief: as §8
Mus musculus [11] = experiment: as §7, with “reduction” for “improvement”, “clinical scores” for “disease severity”, “from 10” for “at day 5”, “19 days” for “9”; assay type: functional; conditions: time 10-19 day; method in brief: as §8
[12] = molecular target: Cannabinoid receptor 2 (Mus musculus) (UniProt P47936); experiment: Agonist activity at CB2R in LPS induced mouse BV2 cells assessed as reduction in IL-1beta secretion at 10 uM preincubated with CB2R antagonist, SR144528 for 15 mins followed by compound additon for 30 mins after LPS stimulation for 4 hrs by ELISA; assay type: cell-based; conditions: BV-2, time 270.0 min; method in brief: as §5
Cannabinoid receptor 1 = Cannabinoid receptor 1 (Homo sapiens, UniProt P21554); experiment: Agonist activity at human CB1R expressed in CHO cell membranes after 90 mins by [35S]GTPgammaS assay; assay type: functional, Membrane
Sequence of Cannabinoid receptor 1 (P21554 whole entry): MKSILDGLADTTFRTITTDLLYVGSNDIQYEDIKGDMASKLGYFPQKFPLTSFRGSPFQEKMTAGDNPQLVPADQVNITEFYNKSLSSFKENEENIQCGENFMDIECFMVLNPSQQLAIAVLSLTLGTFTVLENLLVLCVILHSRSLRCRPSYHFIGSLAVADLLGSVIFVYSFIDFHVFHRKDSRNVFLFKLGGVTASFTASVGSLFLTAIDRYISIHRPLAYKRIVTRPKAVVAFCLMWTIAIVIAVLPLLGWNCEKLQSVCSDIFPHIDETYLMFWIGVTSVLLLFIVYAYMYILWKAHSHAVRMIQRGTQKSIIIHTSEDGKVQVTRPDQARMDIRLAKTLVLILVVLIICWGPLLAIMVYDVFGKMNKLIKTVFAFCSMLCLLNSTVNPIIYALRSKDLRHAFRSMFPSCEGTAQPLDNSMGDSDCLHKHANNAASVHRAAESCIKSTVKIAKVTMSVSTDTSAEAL
Method in brief: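 In-house CHO membranes expressing hCB1 or hCB2 (10 µg) in 50 mM Tris-HCl, 3 mM MgCl2, 0.2 mM EDTA, 100 mM NaCl, 0.5% fatty-acid-free BSA, pH 7.4, with 10 μM GDP and 0.1 nM [35S]GTPγS. Incubated 90 min at 30 °C; antagonist pre-incubated 30 min. Nonspecific binding with 10 μM GTPγS; bound label by filtration and counting; ≥3 experiments in triplicate.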

[13] = molecular target: Cannabinoid receptor 1 (Rattus norvegicus) (UniProt P20272); experiment: Agonist activity at CB1R in Sprague-Dawley rat hippocampal synaptosomes assessed as inhibition of 4-AP evoked glutamate release at 10 uM preincubated for 8 mins followed by 4-AP addition in presence of 1 to 3 uM CB1R antagonist, SR141716A by HPLC analysis; assay type: subcellular; conditions: Hippocampus; method in brief: as §6

Row | Structure (SMILES) | fold change (FC) (Cannabinoid receptor 2 [1]) | Emax (Cannabinoid receptor 2 [2]) | Ratio Ki (Homo sapiens) | Emax (Cannabinoid receptor 2 [3]) | Activity (Mus musculus [4]) | Activity [5] | Activity [6] | Activity (Mus musculus [7]) | Activity [8] | Activity (Mus musculus [9]) | inhibition in vivo at 10 mg/kg (Mus musculus [10]) | inhibition in vivo at 10 mg/kg (Mus musculus [11]) | Activity [12] | EC50 (Cannabinoid receptor 1) | Activity [13]
1 | COc1ccc(-c2cc(C(=O)NC3CCCCCC3)c(=O)n(Cc3ccc(F)cc3)c2C)cc1 | 19 | -28.6% | 0.37 | -24.9% | – | – | – | – | – | – | – | – | – | – | –
2 | Cc1c(Br)cc(C(=O)NC2CCCCCC2)c(=O)n1Cc1ccc(F)cc1 | – | – | – | – | inactive | inactive | 484% | inactive | Active | inactive | 30% | 50% | inactive | 56.1 nM | inactive
